Experimental data: ChEMBL document CHEMBL2331233, “Rational design, efficient syntheses and biological evaluation of N,N'-symmetrically bis-substituted butylimidazole analogs as a new class of potent Angiotensin II receptor blockers” (Eur J Med Chem, 2013)

Assays:
[1] = target: T1, Type-1 angiotensin II receptor (Homo sapiens, UniProt P30556); assay: Displacement of [125I-Sar1-Ile8]-ANG2 from human Angiotensin 2 type-1 receptor expressed in HEK293 cells after 1 hr by gamma counting analysis; assay type: cell-based
T1 sequence (P30556 whole entry): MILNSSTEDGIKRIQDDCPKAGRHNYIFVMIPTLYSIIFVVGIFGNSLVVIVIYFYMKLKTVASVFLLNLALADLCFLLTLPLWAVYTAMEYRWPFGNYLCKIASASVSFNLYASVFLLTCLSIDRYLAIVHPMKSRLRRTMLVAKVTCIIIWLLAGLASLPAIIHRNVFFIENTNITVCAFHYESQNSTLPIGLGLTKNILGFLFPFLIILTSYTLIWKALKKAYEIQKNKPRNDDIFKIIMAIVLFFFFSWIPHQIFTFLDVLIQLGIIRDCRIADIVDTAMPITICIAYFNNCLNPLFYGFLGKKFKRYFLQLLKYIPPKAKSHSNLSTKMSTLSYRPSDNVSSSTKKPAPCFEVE
How it was run: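 Membranes from HEK 293 cells stably transfected with human AT1 receptor (Geneticin 700 µg/mL selection) incubated in buffer B (50 mM Tris–HCl, 1 mM EDTA, 10 mM MgCl2, 0.2% BSA, bacitracin, aprotinin, pH 7.4) with 100,000–120,000 cpm radioligand and increasing analog concentrations, 1 h, 24 °C; GF/C filtration. Nonspecific binding with 1000 nM [Sar1-Ile8]ANGII. One-site nonlinear fit gives -log IC50; 2–4 experiments.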

[2] = Antagonist activity at Angiotensin 2 type-1 receptor in Wistar rat uterus assessed as suppression of ANG2-induced contraction

Row | SMILES | IC50 [1] [nM] | pA2 [2]
1 | CCCCc1c(Cl)[n+](Cc2ccc(-c3ccccc3-c3nn[nH]n3)cc2)c(CO)n1Cc1ccc(-c2ccccc2-c2nn[nH]n2)cc1 | 6460 | –
2 | CCCCc1c(Br)[n+](Cc2ccc(-c3ccccc3-c3nn[nH]n3)cc2)c(CO)n1Cc1ccc(-c2ccccc2-c2nn[nH]n2)cc1.[Br-] | 42.7 | 7.13
3 | CCCCc1n(Cc2ccc(-c3ccccc3-c3nn[nH]n3)cc2)c(CO)c(Cl)[n+]1Cc1ccc(-c2ccccc2-c2nn[nH]n2)cc1 | 417 | –
4 | CCCCc1c[n+](Cc2ccc(-c3ccccc3C(=O)O)cc2)cn1Cc1ccc(-c2ccccc2C(=O)O)cc1 | 331 | –
5 | CCCCc1c[n+](Cc2ccc(-c3ccccc3C(=O)O)cc2)c(CO)n1Cc1ccc(-c2ccccc2C(=O)O)cc1 | 501 | –
6 | CCCCc1c[n+](Cc2ccc(-c3ccccc3-c3nn[n-]n3)cc2)cn1Cc1ccc(-c2ccccc2-c2nn[nH]n2)cc1 | 0.912 | –
7 | CCCCc1c[n+](Cc2ccc(-c3ccccc3-c3nn[n-]n3)cc2)cn1Cc1ccc(-c2ccccc2-c2nn[n-]n2)cc1.[Br-].[Na+].[Na+] | 2.88 | 8.45

More lines, now with the values ahead:

Row | IC50 [1] [nM] | pA2 [2] | SMILES
8 | 4.27 | 8.58 | CCCCc1c[n+](Cc2ccc(-c3ccccc3-c3nn[nH]n3)cc2)c(CO)n1Cc1ccc(-c2ccccc2-c2nn[nH]n2)cc1.[Br-]
9 | 832 | – | CCCCc1c(Cl)[n+](Cc2ccc(-c3ccccc3-c3nn[nH]n3)cc2)cn1Cc1ccc(-c2ccccc2-c2nn[nH]n2)cc1
10 | 708 | – | CCCCc1c(Br)[n+](Cc2ccc(-c3ccccc3-c3nn[nH]n3)cc2)cn1Cc1ccc(-c2ccccc2-c2nn[nH]n2)cc1
11 | 1700 | – | CCCCc1n(Cc2ccc(-c3ccccc3-c3nn[nH]n3)cc2)cc[n+]1Cc1ccc(-c2ccccc2-c2nn[nH]n2)cc1
12 | 0.347 | – | CCCCc1c[n+](Cc2ccc(-c3ccccc3-c3nn[nH]n3)cc2)cn1Cc1ccc(-c2ccccc2-c2nn[nH]n2)cc1
